Assay outcomes deposited in PubChem BioAssay by several laboratories.
AP complement: alternative complement pathway inhibitors, primary screen, biochemical, ELISA, human serum, orthogonally pooled compounds | hit rate 0.08% among 62,000 | AID 1235, 2008 | LPS-coated ELISA, C3 deposition; tested in compound mixtures | inhibition, % at 5 µM;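 active means inhibition above 30% in each of the two pooled mixtures holding the compound, so the lower value exceeds 30%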;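 further: 0% = serum in Mg-EGTA without compound and 100% = EDTA serum blank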
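Test system: human serum complement alternative pathway, C3 deposition onto LPS / Medium: Mg2+-EGTA GVB++ buffer containing human serum at 1:15 dilution / Probe or stimulus: Plate-bound LPS / Times: 1 h at 37 °C / Signal: ELISA with HRP anti-human C3 antibody, TMB substrate, absorbance 450 nm / Measure: percent inhibition / Repeats: two pool placements per compound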
M1 antag: antagonists of rat M1 muscarinic receptor; Muscarinic acetylcholine receptor M1 (Rattus norvegicus), P08482; CHO-M1 cells, Fluo-4 calcium, ACh EC80 antagonist mode; active compounds read low; B-score at 10 µM; hit rate 3.4% among 64,000; AID 628, 2007;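 active means calcium fluorescence response, raw or row-and-column corrected B-score, differing from the plate sample mean either way at a set confidence level, mostly lower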
Target sequence (P08482 whole entry, looked up): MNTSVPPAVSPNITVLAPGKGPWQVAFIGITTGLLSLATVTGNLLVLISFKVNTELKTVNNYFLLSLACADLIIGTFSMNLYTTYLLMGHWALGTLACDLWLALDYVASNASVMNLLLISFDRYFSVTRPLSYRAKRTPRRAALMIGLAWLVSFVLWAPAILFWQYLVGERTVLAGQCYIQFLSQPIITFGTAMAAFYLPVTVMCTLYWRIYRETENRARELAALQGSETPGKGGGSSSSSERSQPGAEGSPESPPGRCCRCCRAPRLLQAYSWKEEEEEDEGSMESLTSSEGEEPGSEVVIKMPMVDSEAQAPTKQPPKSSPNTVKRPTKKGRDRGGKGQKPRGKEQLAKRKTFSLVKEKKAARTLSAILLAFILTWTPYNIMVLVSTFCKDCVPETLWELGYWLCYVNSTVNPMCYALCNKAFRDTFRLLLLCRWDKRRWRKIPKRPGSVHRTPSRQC
M1 ag: M1 muscarinic receptor agonists, primary screen, CHO-M1 cells, Fluo-4 calcium, agonist mode | Fluo-4 calcium fluorescence; active compounds read high | B-score at 10 µM | hit rate 3% among 64,000 | AID 626, 2007;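 active means fluorescence rise, raw or as B-score row- and column-corrected plate score, outside the 99.7% band of its plate's samples, either direction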
mHtt clearance: clearance of mutant huntingtin inclusions, primary screen, imaging, HeLa Exon1htt(103Q)mCFP, confocal imaging; AID 853, 2007; aggregate imaging; zero = plate's median compound well; inhibition, % at 1.5 µM; hit rate 0.42% among 47,000;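 active means inhibition of aggregate fluorescence above about 70%, also judged a hit by eye on the cell image, limit read from the data, passing the limit was not always enough; inconclusive means no rule stated for this call; inactive means not judged a hit on image review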;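 further: cells exposed to compound for three days before fixation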
D1 mod: D1 CRE-luciferase signal change, two-sided – cell-based, HEK293 D1, dopamine EC30, D1 allosteric modulator project, primary screen. AID 641, 2007. B-score at 10 µM. D(1A) dopamine receptor (Homo sapiens), P21728. dopamine EC30 potentiation; actives deviate in either direction. hit rate 5.9% among 58,000;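 active means luminescence count or its row- and column-corrected plate score outside the 99.7% band of the plate's sample wells, on either side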
M1 antag conf: rat M1 muscarinic receptor antagonists, confirmation, CHO cells, Fluo-4 calcium, duplicate | ACh EC80 antagonism; active compounds read low | shares compounds with M1 antag | hit rate 43% among 1,700 | AID 677, 2007 | calcium response (max-min fluorescence) at 10 µM;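 active means calcium response below the same-plate mean of wells given acetylcholine alone at its 80%-effect dose, minus 3 SD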;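 further: raw fluorescence intensity difference in arbitrary instrument units and not normalized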
mGluR4 antag: human mGluR4 response to M1 antagonist hits, M1 allosteric modulator project, cell-based, antagonist mode, secondary assay 1; shares compounds with M1 antag; CHO-mGluR4 calcium flux, Fluo-4 fluorescence, glutamate EC80; active compounds read low; fluorescence response (max-min) at 10 µM; hit rate 0.9% among 1,700; AID 678, 2007;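 active means fluorescence response below the plate's average for near-maximal glutamate wells, less 3 SD of those wells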;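 further: raw unnormalized fluorescence span taken in the window right after glutamate addition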
Numbers without * were called inactive; ? = inconclusive; . = no result given. Most compounds without a hit are left out; they make up all but 9% or so of the library.

SMILES	AP complement	M1 antag	M1 ag	mHtt clearance	D1 mod	M1 antag conf	mGluR4 antag
COc1ccccc1S(=O)Cc1ccc(C(=O)NCCc2ccc(Cl)cc2)o1 (centres undefined)	6	-3.2*	2.4	.	-2.8	545	193
C=CCc1ccc(OCCCCCN2CCOCC2)c(OC)c1	10	-7*	0.7	1	0.16	102*	227
Cc1onc(-c2c(F)cccc2Cl)c1C(=O)OCn1nnc2ccccc2c1=O	.	-2.2	0.08	9	-1.4	.	.
Cc1noc(/C=C/N(C)C)c1S(=O)(=O)N1CCCC(C(=O)NC2CCCCC2)C1 (centres undefined)	14	-2.3*	-0.86	.	0.81	477	216
CC1(C)Cc2c(sc3c4nnnn4c4nnnn4c23)CO1	.	-0.0028	1.5	.	.	.	.
Fc1cccc(-c2cc3nc4c(c(N5CCOCC5)n3n2)CCCC4)c1	16	0.23	0.52	.	.	.	.
CCOc1ccc(S(=O)(=O)n2c(C)nc3ccccc32)cc1	29	-2.6*	-0.073	.	-1.6	202*	243
Cc1ccc(N2CCn3c2nc2c3c(=O)n(CCc3ccccc3)c(=O)n2C)cc1	9	0.31	-0.44	.	-0.72	.	.
O=c1c2ccccc2[nH]c(=S)n1CCCN1CCN(C2CCCCC2)CC1	-12	-2.3*	0.24	24	-0.84	485*	232
CCc1nc(SCc2ccc(C(=O)OC)o2)c2c(=O)n(C)c(=O)n(C)c2n1	4	-6.7*	-1	.	3.8	280*	226
Cc1c(C(=O)OC(C)CCN(C)C)oc2ccccc12 (centres undefined)	-13	-13*	-0.6	-69	-1.3	18*	261
Cc1noc(C)c1CSc1ccc2ccccc2n1	1	1.3	-0.39	9	0.053	.	.
Cn1c(C(=O)N2CCN(C(=O)c3ccco3)CC2)cc2c(=O)n3ccccc3nc21	15	-0.34	0.24	1	-0.13	.	.
CC(C)N(CCCNC(=O)C1CCN(S(=O)(=O)N2CCOCC2)CC1)Cc1ccccc1	5	-3.8*	0.058	-9	-0.48	421	208
CN(C)c1nc(-c2ccccc2)c2cnn(Cc3ccccc3)c2n1	7	-0.51	0.06	.	-0.57	.	.
O=C(CN1CCC(O)CC1)N1c2ccccc2C=Cc2ccccc21	-15	-5.6*	-0.47	.	0.34	243*	223
O=C(c1ccc2nc(N3CCCCC3)sc2c1)N1CCN(Cc2ccc3c(c2)OCO3)CC1	-1	-0.95*	-2.1	.	-1	366	219
COc1ccccc1-n1c(C)nnc1SCC(N)=O	8	-4.3*	0.2	.	-0.25	486	233
CC1CCCN(Cc2nc3c(c(=O)n(C)c(=O)n3C)n2Cc2c(F)cccc2Cl)C1 (centres undefined)	21	-1*	0.58	.	0.24	653	200
CS(=O)(=O)Nc1ccc(Cc2ccc(NS(C)(=O)=O)cc2)cc1	-19	-3.2*	-0.065	-55	-1.3	552	230
COc1ccc(Nc2ncnc3sc(-c4ccccc4)cc23)cc1	.	.	.	-6	.	.	.
CCc1nc(N2CCOCC2)c(C#N)c2c1CCCC2	.	0.76	0.38	.	.	.	.
O=C(CCn1nnc2ccccc2c1=O)NCC1CCC(C(=O)O)CC1 (centres undefined)	15	-0.11	0.27	-103	0.38	.	.
Cc1ccc(C)c(CSc2nnc(-c3ccccn3)n2N)c1	6	-0.0096	0.36	.	0.5	.	.
Clc1ccc(-c2nnc(-c3ccccc3)o2)c(Cl)c1	0	0.23	-0.35	.	-1.1	.	.
SMILES	AP complement	M1 antag	M1 ag	mHtt clearance	D1 mod	M1 antag conf	mGluR4 antag
CCOC(=O)c1c(C)n(C)c2ccc(O)c(CN3CCC(C)CC3)c12	0	-2*	-1.3	28	0.016	543	251
COc1ccc(S(=O)(=O)N2CCCC2C(=O)Nc2nnc(-c3cccnc3)s2)cc1 (centres undefined)	10	-1.9*	-0.56	20	0.97	583	270
CC(=O)c1c(C)[nH]c(C(=O)OCC(=O)Nc2ncc(Cl)c(C)c2Cl)c1C	3	-15*	-0.19	.	1.1	567	234
Cc1ccc(OC(=O)CCc2c(C)nc3ncnn3c2C)cc1	0	0.026	0.47	35	-0.38	.	.
c1ccc(CN2CCN(CCN3CCn4c3nc3ccccc34)CC2)cc1	3	-2.1*	0.13	.	0.034	566*	252
Cc1cccc(C)c1OCC(=O)Nn1c(C)nc2ccccc2c1=O	0	-0.064	-0.2	.	.	.	.
CCOc1ccccc1NC(=O)CN(c1ccc(C)cc1)S(=O)(=O)c1c(C)n[nH]c1C	20	-2.4*	-1.2	-12	0.34	530	242
CCOC(=O)C1CCN(CC(O)COc2ccc(C(C)(C)CC)cc2)CC1 (centres undefined)	18	-4.7*	-0.42	.	.	399	205
CCOc1ccc(Cn2nnc(C(=O)NCc3ccc(OC)cc3)c2N)cc1	3	-1.6*	0.35	1	0.27	620	228
CCOC(=O)/C(C#N)=C(\N)C(C)C(=O)Nc1ccccn1 (centres undefined)	-5	-0.025	0.44	-2	0.3	.	.
O=C(NCC1CCS(=O)(=O)C1)Oc1ccccc1 (centres undefined)	-5	0.24	0.007	.	0.012	.	.
O=C(c1ccco1)N1CCN(C(c2ccccc2)c2nnnn2C2CCCC2)CC1 (centres undefined)	.	.	.	8	.	.	.
Cc1ccc2c(c1)[nH]c1c(=O)n(CCN3CCNCC3)cnc12	3	0.55	-2	-50	-0.35	.	.
CN1CCN(c2nc(NCCOC34CC5CC(CC(C5)C3)C4)nc(OCC(F)(F)F)n2)CC1	19	-6.2*	-1.1	.	-0.3	484*	190
C=CCN1C(=O)C2C(C(=O)NC)C3C=CC2(O3)C1C(=O)NCc1ccc(OC)cc1 (centres undefined)	22	0.67	0.35	.	1.2	.	.
Cc1cc(C)c2c(CN3CCN(Cc4ccc5c(c4)OCO5)CC3)cc(=O)oc2c1C	9	-6.2*	0.075	.	-0.29	376*	256
Cc1c(NC2=NC3(CCCCC3)Cc3ccccc32)c(=O)n(-c2ccccc2)n1C	1	-2.7*	-0.067	.	-1.1	62*	200
CC1(C)CN=C(NC2CCCCC2)S1	13	-4.8*	0.41	.	0.17	459*	236
CCN1CCN(c2ccc(NC(=O)c3cccnc3)cc2Cl)CC1	15	-3.6*	-0.86	.	-1.3	460*	190
O=C(c1cc2ccccc2oc1=O)N(Cc1ccco1)CC1CCCO1 (centres undefined)	-9	0.26	-0.59	27	0.15	.	.
CCOC(=O)N1CCC(NC(=O)CCc2c(C)nc3nc(C)nn3c2C)CC1	10	-0.056	-0.27	.	.	.	.
